How the values were obtained:
A1R [1] = target: T1, A1R (Homo sapiens, UniProt P30542); assay: cAMP accumulation assay; type: cell-based; settings: for Emax: HEK293, read-out: A1 functional efficacy (Emax %)
T1 sequence (P30542 1-326): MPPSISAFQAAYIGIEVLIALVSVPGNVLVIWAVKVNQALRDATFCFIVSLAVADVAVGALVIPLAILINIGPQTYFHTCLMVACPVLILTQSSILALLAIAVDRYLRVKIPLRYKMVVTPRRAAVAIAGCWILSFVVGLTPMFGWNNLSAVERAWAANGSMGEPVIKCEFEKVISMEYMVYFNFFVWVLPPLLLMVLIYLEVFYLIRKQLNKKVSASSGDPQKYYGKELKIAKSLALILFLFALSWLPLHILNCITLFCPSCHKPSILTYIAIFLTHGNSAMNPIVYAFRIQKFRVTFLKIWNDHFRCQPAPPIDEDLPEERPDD
How it was run: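 HEK293 cells expressing A1R seeded at 1,000 cells/well on poly-D-lysine and kept overnight at 37 °C. Preincubated 30 min at 37 °C with adenosine deaminase 3 units/ml, rolipram 10 μM and the A2B antagonist PSB603 1 μM. Agonist applied 20 min, then forskolin 10 μM for 15 min at 37 °C. Cells lysed in 0.3% Tween-20 and cAMP measured by AlphaScreen. Emax relative to a reference agonist set at 100%.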

recombinant A2BR (human) = target: T2, recombinant A2BR (human) (Homo sapiens, UniProt P29275); assay: Competition radioligand binding, human A2BR
T2 sequence (P29275 1-332): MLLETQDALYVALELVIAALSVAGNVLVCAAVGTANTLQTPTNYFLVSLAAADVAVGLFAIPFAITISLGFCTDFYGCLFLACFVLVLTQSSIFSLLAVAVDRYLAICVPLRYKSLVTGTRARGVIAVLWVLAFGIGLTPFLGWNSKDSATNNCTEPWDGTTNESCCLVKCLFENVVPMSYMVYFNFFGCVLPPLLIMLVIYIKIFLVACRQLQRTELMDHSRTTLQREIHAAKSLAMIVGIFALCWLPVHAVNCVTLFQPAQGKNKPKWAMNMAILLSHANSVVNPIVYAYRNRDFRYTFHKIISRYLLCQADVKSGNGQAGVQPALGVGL
How it was run: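 Adenosine deaminase-treated membranes (3 units/mL, 30 min, 37 °C) of HEK293 cells carrying recombinant human A2BR. […] Nonspecific binding with 100 μM XAC. GF/B filtration, scintillation counting. Ki via Cheng–Prusoff, mean ± SEM of 2–4 experiments in duplicate.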

recombinant A3R (human) = target: T3, recombinant A3R (human) (Homo sapiens, UniProt P0DMS8); assay: Competition radioligand binding, human A3R; settings: for inhibition at 1 µM: read-out: % inhib., A3
T3 sequence (P0DMS8 1-318): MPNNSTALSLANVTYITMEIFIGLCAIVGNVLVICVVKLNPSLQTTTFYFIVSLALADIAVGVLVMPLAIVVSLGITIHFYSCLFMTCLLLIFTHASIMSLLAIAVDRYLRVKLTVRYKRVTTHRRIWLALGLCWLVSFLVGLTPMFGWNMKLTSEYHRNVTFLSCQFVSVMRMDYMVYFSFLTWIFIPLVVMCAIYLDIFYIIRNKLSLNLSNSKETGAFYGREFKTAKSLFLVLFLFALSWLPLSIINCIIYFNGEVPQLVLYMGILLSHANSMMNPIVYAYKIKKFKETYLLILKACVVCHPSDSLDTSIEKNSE

A1R [2] = target: T1, A1R; assay: Competition radioligand binding, human A1R
How it was run: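 Membranes from HEK293 cells expressing recombinant human A1R (DMEM, 10% FBS, 37 °C, 5% CO2), treated with adenosine deaminase 3 units/mL for 30 min at 37 °C. 20 μg protein per tube incubated 60 min at 25 °C in 50 mM Tris·HCl with 10 mM MgCl2, 0.5 nM [3H]8-cyclopentyl-1,3-dipropylxanthine and varied test compound. Nonspecific binding defined with 10 μM XAC. Bound ligand collected on GF/B filters and counted by scintillation. Ki by Cheng–Prusoff; mean ± SEM of 2–4 experiments in duplicate.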

recombinant A2AR (human) = recombinant A2AR (human) (Homo sapiens, UniProt P29274); assay: Competition radioligand binding, human A2AR; settings: for inhibition at 1 µM: read-out: % inhib., A2A
How it was run: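 Human A2AR expressed in HEK293 cells; membranes treated with adenosine deaminase 3 units/mL for 30 min at 37 °C. […] Nonspecific binding with 10 μM XAC. Filtration on GF/B, scintillation counting. Ki by Cheng–Prusoff, mean ± SEM of 2–4 experiments in duplicate.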

[3] = Small animal PET, brain uptake in rats; type: in vivo, rat; settings: 11C-labelled compound; for BBB permeability: rat pilot PET study; for standard uptake value (SUV), brain uptake: rat, whole brain, 10 min after intravenous administration
How it was run: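 Male Wistar rats (2–3 months, 318 ± 40 g) under 2–5% isoflurane, temperature held near 36.9 °C. After a 10 min transmission scan, 20.8–37.0 MBq 11C-labelled test compound in saline infused iv (tail vein or penile catheter, 600 μL/min). 90 min dynamic list-mode microPET, template coregistration, regional time-activity curves. Test–retest (n=3) 30 min later; blocking drugs given 10 min before the second injection.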

[4] = target: T4, A1R, rat brain membranes (forebrain) (Rattus norvegicus, UniProt P25099); assay: Competition radioligand binding, rat brain homogenates
T4 sequence (P25099 1-326): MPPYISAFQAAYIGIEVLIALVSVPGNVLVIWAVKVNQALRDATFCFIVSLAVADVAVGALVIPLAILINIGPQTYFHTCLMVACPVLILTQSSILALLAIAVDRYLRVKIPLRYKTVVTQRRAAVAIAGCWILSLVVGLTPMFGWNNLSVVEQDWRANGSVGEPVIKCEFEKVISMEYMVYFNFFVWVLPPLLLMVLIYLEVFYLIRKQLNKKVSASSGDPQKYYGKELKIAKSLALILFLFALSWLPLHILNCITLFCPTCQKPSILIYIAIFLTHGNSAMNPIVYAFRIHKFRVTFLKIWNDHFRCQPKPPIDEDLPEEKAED
How it was run: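 Rat forebrain homogenate incubated 60 min at 25 °C in 50 mM Tris·HCl with 10 mM MgCl2, 0.5 nM [3H]8-cyclopentyl-1,3-dipropylxanthine and varied test compound. Nonspecific binding defined with 10 μM XAC. Separation by GF/B filtration with 3 ice-cold buffer washes, then scintillation counting. IC50 converted to Ki by Cheng–Prusoff; mean ± SEM of 2–4 experiments in duplicate.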

[5] = target: A2AR, rat brain membranes (striatum) (Rattus norvegicus, UniProt P30543); assay: Competition radioligand binding, rat brain homogenates
How it was run: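 Rat striatum homogenate incubated 60 min at 25 °C in 50 mM Tris·HCl/10 mM MgCl2 with 0.8 nM [3H]ZM241385 and varied test compound. Nonspecific binding defined with 10 μM XAC. GF/B filtration with 3 ice-cold washes, then scintillation counting. Ki from IC50 by Cheng–Prusoff; mean ± SEM of 2–4 experiments in duplicate.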

Sequence of recombinant A2AR (human) (P29274 whole entry): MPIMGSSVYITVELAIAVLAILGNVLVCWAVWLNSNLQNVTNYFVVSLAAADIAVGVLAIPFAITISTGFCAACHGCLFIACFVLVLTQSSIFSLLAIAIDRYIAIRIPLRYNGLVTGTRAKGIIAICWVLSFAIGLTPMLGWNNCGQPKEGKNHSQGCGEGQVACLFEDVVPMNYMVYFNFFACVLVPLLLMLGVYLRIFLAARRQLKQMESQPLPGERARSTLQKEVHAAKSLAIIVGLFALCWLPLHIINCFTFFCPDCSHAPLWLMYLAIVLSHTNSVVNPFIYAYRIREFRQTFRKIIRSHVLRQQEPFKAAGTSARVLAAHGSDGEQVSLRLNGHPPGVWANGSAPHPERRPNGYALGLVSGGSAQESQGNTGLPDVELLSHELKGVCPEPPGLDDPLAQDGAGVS
Sequence of A2AR, rat brain membranes (striatum) (P30543 whole entry): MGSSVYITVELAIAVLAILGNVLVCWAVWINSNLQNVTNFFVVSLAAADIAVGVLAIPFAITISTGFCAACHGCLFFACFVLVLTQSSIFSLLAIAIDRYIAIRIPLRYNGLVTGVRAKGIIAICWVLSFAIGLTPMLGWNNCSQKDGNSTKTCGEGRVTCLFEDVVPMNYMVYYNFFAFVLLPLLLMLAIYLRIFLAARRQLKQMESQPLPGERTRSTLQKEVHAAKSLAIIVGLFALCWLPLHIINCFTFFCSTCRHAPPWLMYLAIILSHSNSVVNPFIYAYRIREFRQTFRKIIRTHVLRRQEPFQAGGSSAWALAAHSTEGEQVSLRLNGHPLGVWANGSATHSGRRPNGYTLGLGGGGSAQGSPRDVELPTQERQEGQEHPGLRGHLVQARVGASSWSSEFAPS

| Structure (SMILES) | Emax (A1R [1]) [%] | Ki (recombinant A2BR (human)) [nM] | Ki (recombinant A3R (human)) [nM] | Ki (A1R [2]) [nM] | Ki (recombinant A2AR (human)) [nM] | further results |
| --- | --- | --- | --- | --- | --- | --- |
| Cc1cccc(CSc2nc(N)c(C#N)c(-c3cccc(O)c3)n2)n1 [21e, 4-Amino-6-(3-hydroxyphenyl)-2-(((6-methylpyridin-2-yl)methyl)thio)pyrimidine-5-carbonitrile] | 18 ± 3.3 | 126 ± 12 | 79 ± 9.4 | 18 ± 2.1 | 93 ± 63 | – |
| COc1cccc(-c2nc(SCc3cccc(C)n3)nc(N)c2C#N)c1 [21b, 4-Amino-6-(3-methoxyphenyl)-2-(((6-methylpyridin-2-yl)methyl)thio)pyrimidine-5-carbonitrile] | 3.4 ± 1.9 | – | – | 7.2 ± 2.4 | – | inhibition at 1 µM (recombinant A2BR (human); read-out: % inhib., A2B): 35 ± 10%; inhibition at 1 µM (recombinant A3R (human)): 42 ± 11%; inhibition at 1 µM (recombinant A2AR (human)): 46 ± 1% |
| CSc1nc(N)c(C#N)c(-c2ccc(NC(C)=O)cc2)n1 [compound 13, N-(4-(6-Amino-5-cyano-2-(methylthio)pyrimidin-4-yl)phenyl)acetamide] | – | – | – | – | – | BBB permeability [3]: poor BBB permeability |
| COc1ccc(-c2nc(SCc3cccc(C)n3)nc(N)c2C#N)cc1 [21a, 4-Amino-6-(4-methoxyphenyl)-2-(((6-methylpyridin-2-yl)methyl)thio)pyrimidine-5-carbonitrile] | -2 ± 3.5 | 305 ± 108 | – | 29 ± 0.1 | – | inhibition at 1 µM (recombinant A3R (human)): 44 ± 3%; inhibition at 1 µM (recombinant A2AR (human)): 32 ± 2% |
| COc1ccc(-c2nc(SC)nc(N)c2C#N)cc1 [compound 15, 4-Amino-6-(4-methoxyphenyl)-2-(methylthio)pyrimidine-5-carbonitrile] | – | – | – | – | – | standard uptake value (SUV), brain uptake [3]: ~ 3 g/mL |
| COc1ccc(-c2c(C#N)c(N)nc(SC)c2C#N)cc1 [compound 14, 2-Amino-4-(4-methoxyphenyl)-6-(methylthio)pyridine-3,5-dicarbonitrile] | – | – | – | – | – | standard uptake value (SUV), brain uptake [3]: ~ 3 g/mL |
| COc1cccc(-c2nc(SCc3ncc[nH]3)nc(N)c2C#N)c1 [21d, 2-(((1H-Imidazol-2-yl)methyl)thio)-4-amino-6-(3-methoxyphenyl)pyrimidine-5-carbonitrile] | 4.9 ± 3.3 | 208 ± 27 | 703 ± 50 | 48 ± 2.8 | 554 ± 273 | – |
| CSc1nc(N)c(C#N)c(-c2ccc(NC(C)=O)cc2)c1C#N [compound 12, N-(4-(2-Amino-3,5-dicyano-6-(methylthio)pyridin-4-yl)phenyl)acetamide] | – | – | – | – | – | BBB permeability [3]: poor BBB permeability |
| COc1ccc(-c2nc(SCc3ncc[nH]3)nc(N)c2C#N)cc1 [21c, 2-(((1H-Imidazol-2-yl)methyl)thio)-4-amino-6-(4-methoxyphenyl)pyrimidine-5-carbonitrile] | 1.4 ± 3.1 | 237 ± 48 | – | 306 ± 17 | – | inhibition at 1 µM (recombinant A3R (human)): 51 ± 5% |
| N#Cc1c(N)nc(SCc2ncc[nH]2)nc1-c1cccc(O)c1 [21f, 2-(((1H-Imidazol-2-yl)methyl)thio)-4-amino-6-(3-hydroxyphenyl)pyrimidine-5-carbonitrile] | 41 ± 6.1 | 38 ± 7.3 | 112 ± 14 | 110 ± 31 | 96 ± 13.3 | – |

Now from value to molecule, other results behind:

| Emax (A1R [1]) [%] | Ki (recombinant A2BR (human)) [nM] | Ki (recombinant A3R (human)) [nM] | Ki (A1R [2]) [nM] | Ki (recombinant A2AR (human)) [nM] | Structure (SMILES) | further results |
| --- | --- | --- | --- | --- | --- | --- |
| -0.06 ± 3.3 | 30 ± 2.5 | 701 ± 244 | 2.9 ± 0.7 | 35 ± 19 | COc1ccc(-c2c(C#N)c(N)nc(SCc3cccc(C)n3)c2C#N)cc1 [22a, 2-Amino-4-(4-methoxyphenyl)-6-(((6-methylpyridin-2-yl)methyl)thio)pyridine-3,5-dicarbonitrile] | – |
| 109 ± 7.8 | 24 ± 16 | 74 ± 3.4 | 3.5 ± 1.3 | 15 ± 3.1 | Cc1cccc(CSc2nc(N)c(C#N)c(-c3cccc(O)c3)c2C#N)n1 [22e, 2-Amino-4-(3-hydroxyphenyl)-6-(((6-methylpyridin-2-yl)methyl)thio)pyridine-3,5-dicarbonitrile] | – |
| 122 ± 5.2 | 1.2 ± 0.2 | 22 ± 6.7 | 53 ± 18 | 2.8 ± 0.1 | CC(=O)Nc1ccc(-c2c(C#N)c(N)nc(SCc3cccc(C)n3)c2C#N)cc1 [22g, N-(4-(2-Amino-3,5-dicyano-6-(((6-methylpyridin-2-yl)methyl)thio)pyridin-4-yl)phenyl)acetamide] | – |
| 16 ± 2.3 | 75 ± 30 | – | 0.49 ± 0.06 | 71 ± 25 | COc1cccc(-c2c(C#N)c(N)nc(SCc3cccc(C)n3)c2C#N)c1 [22b, 2-Amino-4-(3-methoxyphenyl)-6-(((6-methylpyridin-2-yl)methyl)thio)pyridine-3,5-dicarbonitrile] | EC50 (A1R [1]): 1 nM; inhibition at 1 µM (recombinant A3R (human)): 42 ± 11%; Ki [4]: 0.21 nM; Ki [5]: 52 nM |

Reference: publication PMC8327296 (Journal of medicinal chemistry, 2018)
